According to ChEMBL document CHEMBL4043182, “On the synthesis of quinone-based BODIPY hybrids: New insights on antitumor activity and mechanism of action in cancer cells” (Bioorg Med Chem Lett, 2017):
Calls of active or inactive are those of the source. The rule behind the calls is not given here.

Experiments:
HCT-116 [1] = experiment: Antiproliferative activity against human HCT116 cells after 72 hrs by MTT assay; type: functional, cell-based; conditions: HCT-116, 72 h
Procedure, shortened: (§1)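 MTT reduction: cancer lines plated at 0.7×10^5 to 0.3×10^6 cells/well, V79 and L929 fibroblasts at 0.5×10^5 cells/well. Compounds in DMSO (0.1%) were given for 24 h at 0.04–40.92 µM or 72 h at 0.04–8.19 µM. Fresh medium with 0.5 mg/mL MTT was added for 3 h, then formazan was dissolved in DMSO and read at 595 nm as % of control. IC50 came from nonlinear regression with 95% CI. Doxorubicin (0.001–1.06 µM) was the positive control. Triplicate, ≥3 repeats.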

L929 [2] = experiment: Antiproliferative activity against mouse L929 cells after 72 hrs by MTT assay; type: cell-based; conditions: L929, 72 h; procedure, shortened: as §1
[3] = Selective index, ratio of IC50 for chinese hamster V79 cells to IC50 for human SF295 cells
Procedure, shortened: (§2)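 Selectivity index is the ratio of the IC50 in a non-cancer murine line (V79 or L929) to the IC50 in the cancer line. […] MTT was 0.5 mg/mL for 3 h, formazan dissolved in DMSO and read at 595 nm as % of control. IC50s were derived by nonlinear regression; triplicate, at least three repeats.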

[4] = Selective index, ratio of IC50 for chinese hamster V79 cells to IC50 for human MDA-MB-435 cells; procedure, shortened: as §2
SF-295 [5] = experiment: Induction of lipid peroxidation in human SF295 cells assessed as increase in MDA levels at 2.5 to 10 uM after 24 hrs in absence of NAC by TBARS assay; type: functional, cell-based
Procedure, shortened: (§3)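 TBARS: cells were exposed 24 h, with or without 24 h prior 5 mM NAC, and lysed in Tris-HCl. Lysate was heated with TCA/0.25 M HCl and 6.7 mg/mL TBA for 15 min at 100 °C, centrifuged, and read at 532 nm. Hydrolyzed tetramethoxypropane served as standard, with values normalized to protein. H2O2 (10 µM) was the positive control. Three independent experiments in triplicate; ANOVA/Tukey.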

PC-3 [6] = experiment: Induction of lipid peroxidation in human PC3 cells assessed as increase in MDA levels at 2.5 to 10 uM treated 24 hrs post NAC addition measured after 24 hrs by TBARS assay; type: functional, cell-based; procedure, shortened: as §3
PC-3 [7] = experiment: Induction of oxidative stress in human PC3 cells assessed as total intracellular thiol levels at 5 uM after 24 hrs by spectrophotometric analysis (reference value: 4.23 +/- 0.75 microg/mg); type: functional
PC-3 [8] = experiment: Induction of oxidative stress in human PC3 cells assessed as total intracellular thiol levels at 5 uM treated 24 hrs post NAC addition measured after 24 hrs by spectrophotometric analysis (reference value: 4.23 +/- 0.75 microg/mg); type: functional
Procedure, shortened: (§4)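 Cells were pretreated 24 h with 5 mM NAC, then exposed 24 h to test compound at 5 µM. Controls received 0.1% DMSO. Extracts were prepared by sonication and HClO4 precipitation, then neutralized with KOH. Total glutathione was read by DTNB/glutathione reductase/NADPH rate at 412 nm. GSSG was measured after 4-vinylpyridine (0.1%, 1 h, RT) and GSH derived by difference. Values are normalized to protein, triplicates, three independent runs.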

SF-295 [9] = experiment: Induction of oxidative stress in human SF295 cells assessed as total intracellular thiol levels at 5 uM after 24 hrs by spectrophotometric analysis (reference value: 4.51 +/- 0.83 microg/mg); type: functional
SF-295 [10] = experiment: Induction of oxidative stress in human SF295 cells assessed as GSH to GSSG ratio at 5 uM after 24 hrs by spectrophotometric analysis (reference value: 2.34 +/- 0.56 microg/mg); type: functional
SF-295 [11] = experiment: Induction of oxidative stress in human SF295 cells assessed as GSH to GSSG ratio at 5 uM treated 24 hrs post NAC addition measured after 24 hrs by spectrophotometric analysis (reference value: 2.34 +/- 0.56 microg/mg); type: functional; procedure, shortened: as §4
HCT-116 [12] = experiment: Induction of oxidative stress in human HCT116 cells assessed as total intracellular thiol levels at 5 uM treated 24 hrs post NAC addition measured after 24 hrs by spectrophotometric analysis (reference value: 5.02 +/- 0.91 microg/mg); type: functional
HCT-116 [13] = experiment: Induction of oxidative stress in human HCT116 cells assessed as total GSSG levels at 5 uM treated 24 hrs post NAC addition measured after 24 hrs by spectrophotometric analysis (reference value: 1.19 +/- 0.37 microg/mg); type: functional
L929 [14] = experiment: Induction of oxidative stress in mouse L929 cells assessed as total intracellular thiol levels at 5 uM after 24 hrs by spectrophotometric analysis (reference value: 4.87 +/- 0.25 microg/mg); type: cell-based; conditions: l929, 24 h
L929 [15] = experiment: Induction of oxidative stress in mouse L929 cells assessed as total intracellular thiol levels at 5 uM treated 24 hrs post NAC addition measured after 24 hrs by spectrophotometric analysis (reference value: 4.87 +/- 0.25 microg/mg); type: cell-based; conditions: l929, 24 h
L929 [16] = experiment: Induction of oxidative stress in mouse L929 cells assessed as total GSH levels at 5 uM after 24 hrs by spectrophotometric analysis (reference value: 3.76 +/- 0.51 microg/mg); type: cell-based; conditions: l929, 24 h
HCT-116 [17] = experiment: Cytotoxicity against human HCT116 cells after 24 hrs in presence of GSH-OEt by MTT assay; type: functional, cell-based; conditions: HCT-116, 24 h
Procedure, shortened: (§5)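 24 h MTT exposure (0.04–40.92 µM in 0.1% DMSO), with or without co-treatment with GSH ethyl ester (15 mM) to gauge the ROS contribution. MTT was 0.5 mg/mL for 3 h, with formazan dissolved in DMSO and absorbance at 595 nm expressed as % of control. Triplicate, repeated at least three times.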

PC-3 [18] = experiment: Cytotoxicity against human PC3 cells after 24 hrs in absence of GSH-OEt by MTT assay; type: functional, cell-based; conditions: PC-3, 24 h; procedure, shortened: as §5
SF-295 [19] = experiment: Cytotoxicity against human SF295 cells after 24 hrs in absence of GSH-OEt by MTT assay; type: functional, cell-based; conditions: SF-295, 24 h; procedure, shortened: as §5
HCT-116 [20] = experiment: Cytotoxicity against human HCT116 cells after 24 hrs in absence of GSH-OEt by MTT assay; type: functional, cell-based; conditions: HCT-116, 24 h; procedure, shortened: as §5
L929 [21] = experiment: Cytotoxicity against mouse L929 cells after 24 hrs in absence of GSH-OEt by MTT assay; type: cell-based; conditions: L929, 24 h; procedure, shortened: as §5
HCT-116 [22] = experiment: Geno-toxicity in human HCT116 cells assessed as induction of DNA damage at 2.5 to 10 uM treated 24 hrs post NAC addition measured after 24 hrs by alkaline comet assay; type: functional, cell-based
Procedure, shortened: (§6)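 Alkaline comet assay after 24 h at 2.5, 5 and 10 µM, with or without 24 h pretreatment with 5 mM NAC. Cells were trypsinized and embedded in 0.75% low-melting agarose, then lysed at pH 10, 4 °C, ≥1 h. DNA was unwound 20 min at pH >13 and electrophoresed 20 min at 25 V, 300 mA (0.86 V/cm), then stained with ethidium bromide. 100 cells (2 slides) were scored in classes 0–4 for a damage index. Mean ± SEM, three independent experiments in triplicate.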

L929 [23] = experiment: Geno-toxicity in mouse L929 cells assessed as induction of DNA damage at 2.5 to 10 uM treated 24 hrs post NAC addition measured after 24 hrs by alkaline comet assay; type: cell-based; conditions: l929, 24 h; procedure, shortened: as §6

IC50 (HCT-116 [1]): 0.32 µM
Activity (L929 [14]): 3.5 µg/mg
Activity (L929 [15]): 5.21 µg/mg
Activity (L929 [16]): 1.15 µg/mg
SMILES: CC1(C)OC2=C(C(=O)C(=O)c3ccccc32)C1n1cc(CNC2=[N+]3C(=C(c4ccccc4)c4ccc(Cl)n4[B-]3(F)F)C=C2)nn1 (stereo not drawn)
IC50 (L929 [2]): 0.92 µM
Ratio IC50 [3]: 2.3
Ratio IC50 [4]: 0.8
Activity (SF-295 [5]): Active
Activity (PC-3 [6]): inactive
Activity (PC-3 [7]): 3.53 µg/mg
Activity (PC-3 [8]): 4.26 µg/mg
Activity (SF-295 [9]): 3.44 µg/mg
Activity (SF-295 [10]): 0.39 µg/mg
Activity (SF-295 [11]): 2.82 µg/mg
Activity (HCT-116 [12]): 5.12 µg/mg
Activity (HCT-116 [13]): 1.38 µg/mg
IC50 (HCT-116 [17]): 14.2 µM
IC50 (PC-3 [18]): 4.47 µM
IC50 (SF-295 [19]): 1.96 µM
IC50 (HCT-116 [20]): 5.28 µM
IC50 (L929 [21]): 5.91 µM
Activity (HCT-116 [22]): Active
Activity (L929 [23]): Toxic
